Hits are enriched below; roughly 4% of the tested compounds scored in any of these assays.
SIRT5 block – inhibitors of human sirtuin-5 desuccinylase | AID 652115 | inhibition, % at 15 µM | 330,000 tested, 1.1% active | Purified SirT5, succinyl-peptide AMC, trypsin-coupled fluorescence; in the data active = inhibition above about 15%
FN deposition inh – fibronectin deposition inhibition. AH1F fibroblasts, Alexa488-fibronectin deposition fluorescence, overnight. inhibition, % at 12.6 µM. AID 743247. 350,000 tested, 0.086% active;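 active = mean inhibition across replicates of 30% or more, regardless of how many single replicates reach that level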;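 also: positive control wells lacked labelled fibronectin entirely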
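material = AH1F fibroblast monolayer depositing Alexa488-labelled fibronectin into matrix | amount = 10000 AH1F cells/well | buffer or medium = DMEM plus 2% serum, read in PBS | incubation = 1 h cell adhesion before compound, then overnight fibronectin incubation | detection = fluorescence at 485 nm excitation, 525 nm emission | evaluation = percent inhibition as loss of matrix-bound fibronectin fluorescence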
Statin myotox sup – protects C2C12 myotubes from simvastatin toxicity | ATP luminescence, 48 h; scaled: DMSO 0, geranylgeraniol control 100 | 330,000 tested, 0.78% active | rescue of ATP level, % at 7.49 µM;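 active = mean ATP rescue above about 67%, or every replicate alone reaching that limit, limit read from the data, passing the limit was not always enough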;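 also: myotubes were challenged with 10 µM simvastatin during compound exposure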
FGF22 binding – binders of recombinant human FGF22 by thermal shift | Q9HCT0 | SYPRO orange fluorescence; percent of sucrose octasulfate shift, DMSO zero | activity (Tm shift, normalised), % at 9.99 µM | 340,000 tested, 1.5% active;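 active = mean Tm shift, scaled 0 neutral to 100 positive control, at about 1.3% or above, every replicate too, limit read from the data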
Target sequence (Q9HCT0 whole entry, looked up): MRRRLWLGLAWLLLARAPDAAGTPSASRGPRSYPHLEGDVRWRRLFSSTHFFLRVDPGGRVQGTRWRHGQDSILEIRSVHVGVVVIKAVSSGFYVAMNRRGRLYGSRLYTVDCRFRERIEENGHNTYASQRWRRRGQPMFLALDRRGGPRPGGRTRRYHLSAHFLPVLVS
rRNA inh HTS – inhibits bacterial ribosomal RNA function over humanized ribosomes | E. coli WT GFP vs humanized-ribosome RFP mutants, fluorescence, 24 h; hits give low values; DMSO median 0, no signal -100 | GFP signal change (wild-type ribosome), % (concentration not given with the values) | 350,000 tested, 1.6% active | AID 720706;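 active = significant combined selectivity score with lowered wild-type GFP, culture density cut under 30%, mutant RFP and density less affected; inactive = any of these conditions unmet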
E-sel inducer – E-selectin induction on HUVECs; P16581; HUVEC E-selectin immunofluorescence imaging; normalized: neutral wells 0, TNF-alpha wells 100; activation, % at 7.58 µM; 260,000 tested, 0.37% active;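 active = mean E-selectin-positive cell signal at least 10% of the positive control, reached in at least 60% of replicates, without over 20% cell loss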
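Test system – human umbilical vein endothelial cells (HUVEC), E-selectin induction · Input – 3,000 HUVEC seeded per well · Buffer or medium – EGM-2, gelatin · Compound dosing – single-point compound dose · Detection – immunofluorescence imaging · Measure – percent E-selectin-positive cells · Controls – TNF-alpha high, DMSO low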
Starred values were filed as active, the others as inactive; / = not tested or not shown; ! = repeats disagree.

SMILES	SIRT5 block	FN deposition inh	Statin myotox sup	FGF22 binding	rRNA inh HTS	E-sel inducer
CCCNC(=O)C[C@H]1CC[C@H]2[C@@H](COC[C@@H](O)CN2C(=O)CC)O1	-6	4	8	0	-1	0
Cn1c(=O)c2c(nc(NCCNC(=O)c3ccco3)n2Cc2ccccc2)n(C)c1=O	-8	-11	22	0	-1	/
Cc1cccc(N2CCN(C(=O)c3ccc4ncsc4c3)CC2)c1C	/	2	-69	/	/	/
COc1ccccc1NC(=O)c1ccc(NC(=O)COC(=O)C(C)C)cc1	/	5	/	/	/	0
CCN(CC)C(=O)c1ccc(NS(=O)(=O)c2ccc(/C=C/C(=O)O)cc2)cc1	8	-15	/	0	8	3
O=[N+]([O-])c1ccccc1C(=Nc1ccccc1)c1c(O)cc(O)cc1O	5	-3	0	-1	-21*	0
C[C@@H]1CN([C@@H](C)CO)C(=O)CCCn2cc(nn2)CO[C@@H]1CN(C)C(=O)c1cc(-c2ccccc2)on1	/	3	4	/	-7	0
COc1ccc(S(=O)(=O)Nc2ccc3c(c2)C(=O)N([C@H](C)CO)C[C@H](C)[C@H](CN(C)Cc2ccc(C(F)(F)F)cc2)OCCCC[C@@H](C)O3)cc1	13	3	/	0	4	1
CCN(CC)CC(=O)Nc1c(C)cccc1C	-3	-4	3	0	/	0
CCCNC(=O)C[C@@H]1CC[C@@H]2[C@H](COC[C@H](O)CN2C(=O)Nc2c(C)noc2C)O1	0	1	-8	0	-1	0
COc1ccc(S(=O)(=O)Nc2ccc3c(c2)CC(=O)N([C@@H](C)CO)C[C@@H](C)[C@H](CN(C)Cc2ccc(C(F)(F)F)cc2)O3)cc1	24*	-5	76*	-1	1	0
O=C(COC(=O)Cn1cnc2ccccc21)Nc1cc2c(cc1Cl)C(=O)c1ccccc1C2=O	-4	4	11	44*	-16	/
COCCNC(=O)c1nn(-c2cc(OC)cc(OC)c2)c(=O)c2ccccc12	/	/	110*	/	/	/
COc1ccc(-c2nn(-c3ccccc3)cc2/C=C(\CC(=O)O)c2nc3ccccc3s2)cc1OC	11	-3	-13	1	-25	1
CC1=Nc2ccc(C)cc2/C1=C/c1c(N)n2c(S(=O)(=O)C(C)C)nsc2nc1=O	19*	-1	4	/	-41	0
COc1ccc(S(=O)(=O)Nc2ccc3c(c2)C(=O)N([C@H](C)CO)C[C@H](C)[C@H](CN(C)C(=O)NC(C)C)OCCCC[C@H](C)O3)cc1	3	/	/	0	-5	0
COc1ccc(S(=O)(=O)NCCc2ccc(F)cc2)cc1	/	3	-8	/	/	/
C[C@@H]1CN([C@@H](C)CO)C(=O)Cc2cc(NS(=O)(=O)c3cn(C)cn3)ccc2O[C@H]1CN(C)C(=O)Nc1ccc2c(c1)OCO2	4	/	-18	0	1	-4
O=C(CN(C(=O)CCC(=O)Nc1ccccn1)c1ccc2c(c1)OCCO2)NCCc1ccccc1	/	/	100*	/	/	/
NCC(O)CN(c1ccccc1)c1ccccc1 (centres undefined)	38*	10	9	/	19	-2
CN(C)c1ccc(C=c2c3cc(O)ccc3n3c2cc(-c2ccccc2)[n+]3C)cc1	3	9	/	-1	20	139*
Cc1c(Cc2ccc3c(c2)OCO3)sc(NC(=O)C2CC2)c1C(N)=O	6	10	/	0	-27*	0
C[C@@H]1CN([C@H](C)CO)C(=O)c2cccc(NS(=O)(=O)c3ccc(Cl)cc3)c2O[C@H]1CN(C)C(=O)Nc1ccc2c(c1)OCO2	0	0	19	0	-4	9
CCOC(=O)/C(C#N)=C1/C(=O)N(Cc2ccccc2)c2ccccc21	21*	-7	-1	0	6	/
CCC(c1nc2ccccc2c(=O)n1CCN1CCOCC1)N1C(=O)c2ccccc2C1=O (centres undefined)	/	-12	141*	/	/	/
